{"source": "ChEMBL document CHEMBL5678806", "about": "“NMS-P937, an orally available, specific small-molecule polo-like kinase 1 inhibitor with antitumor activity in solid and hematologic malignancies” (Mol Cancer Ther, 2012)", "key": {"NCI-H889": {"tested_on": "NCI-H889", "test": "Antiproliferative activity against human NCI-H889 cells assessed as inhibition of cell growth incubated for 72 hrs by cell-titer glo assay", "format": "functional, cell-based", "settings": "NCI-H889, 72 h", "in_short": "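Cells from ATCC or ECACC, kept in supplier-recommended medium with 1% penicillin-streptomycin at 37°C, 5% CO₂. Seeded at 10,000–30,000/cm² (adherent) or 100,000/mL (nonadherent) in medium with 10% fetal calf serum. Dosed after 24 h in duplicate with serial dilutions. Viable cells read by CellTiter-Glo 72 h later. IC50 from sigmoidal fit. At least two independent experiments.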"}, "SR": {"tested_on": "SR", "test": "Antiproliferative activity against human SR cells assessed as inhibition of cell growth incubated for 72 hrs by cell-titer glo assay", "format": "functional, cell-based"}, "[1]": {"target": "Fibroblast growth factor receptor 4 (Homo sapiens) (UniProt P22455)", "test": "Inhibition of N-terminal His6-tagged recombinant human FGFR4 (442 to 755 residues) expressed in baculovirus infected Sf21 cells assessed as residual activity at 1 uM relative to control"}, "[2]": {"target": "Tyrosine-protein kinase Fgr (Homo sapiens) (UniProt P09769)", "sequence (P09769 2-529 limits assumed)": "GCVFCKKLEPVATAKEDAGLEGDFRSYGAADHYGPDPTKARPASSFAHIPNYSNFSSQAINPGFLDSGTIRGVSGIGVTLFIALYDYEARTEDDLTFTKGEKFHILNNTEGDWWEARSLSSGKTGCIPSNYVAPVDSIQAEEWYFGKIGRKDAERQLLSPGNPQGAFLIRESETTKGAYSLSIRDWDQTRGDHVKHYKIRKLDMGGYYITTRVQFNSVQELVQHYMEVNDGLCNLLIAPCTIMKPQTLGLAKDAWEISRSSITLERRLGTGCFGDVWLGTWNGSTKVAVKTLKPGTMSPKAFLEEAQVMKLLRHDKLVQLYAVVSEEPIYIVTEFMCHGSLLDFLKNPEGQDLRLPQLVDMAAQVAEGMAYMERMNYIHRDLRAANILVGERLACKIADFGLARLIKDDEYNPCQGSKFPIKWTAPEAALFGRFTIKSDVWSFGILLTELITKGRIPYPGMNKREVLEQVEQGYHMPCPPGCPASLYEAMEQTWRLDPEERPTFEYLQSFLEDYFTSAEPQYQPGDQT", "test": "Inhibition of N-terminal His6-tagged recombinant human Fgr (2 to end residues) expressed in baculovirus infected Sf21 cells assessed as residual activity at 0.1 uM relative to control"}, "KM12": {"tested_on": "KM12", "test": "Antiproliferative activity against human KM12 cells assessed as inhibition of cell growth incubated for 72 hrs by cell-titer glo assay", "format": "functional, cell-based", "settings": "KM12, 72 h", "in_short": "(§1)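 Cells seeded at 10,000–30,000/cm² (adherent) or 100,000/mL (nonadherent) in medium with 10% fetal calf serum; after 24 h, treated in duplicate with serial dilutions for 72 h. Viable cell number read by CellTiter-Glo luminescence; IC50 from sigmoidal fit; at least two independent experiments.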"}, "[3]": {"target": "MAP kinase-activated protein kinase 5 (Homo sapiens) (UniProt Q8IW41)", "test": "Inhibition of N-terminal His6-tagged recombinant human full-length PRAK expressed in baculovirus infected Sf21 cells assessed as residual activity at 1 uM relative to control"}, "[4]": {"target": "MAP kinase-interacting serine/threonine-protein kinase 2 (Homo sapiens, UniProt Q9HBH9)", "test": "Inhibition of MNK2 (unknown origin) in presence of [gamma-33P]ATP"}, "[5]": {"target": "Dual specificity mitogen-activated protein kinase kinase 7 (Homo sapiens) (UniProt O14733)", "sequence (O14733 whole entry)": "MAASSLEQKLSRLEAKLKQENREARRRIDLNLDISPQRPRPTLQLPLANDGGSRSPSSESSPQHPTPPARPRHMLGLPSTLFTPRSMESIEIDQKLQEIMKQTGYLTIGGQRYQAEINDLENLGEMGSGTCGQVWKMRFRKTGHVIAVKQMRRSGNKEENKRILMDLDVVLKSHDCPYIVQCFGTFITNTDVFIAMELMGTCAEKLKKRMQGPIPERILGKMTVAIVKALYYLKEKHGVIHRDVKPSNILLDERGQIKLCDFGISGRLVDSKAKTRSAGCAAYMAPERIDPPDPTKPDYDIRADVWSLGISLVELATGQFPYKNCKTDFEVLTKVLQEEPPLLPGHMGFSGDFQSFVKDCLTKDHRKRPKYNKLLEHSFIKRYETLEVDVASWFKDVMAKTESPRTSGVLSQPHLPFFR", "test": "Inhibition of N-terminal GST-tagged recombinant human MKK7beta (2 to end residues) expressed in E. coli assessed as residual activity at 0.1 uM relative to control"}, "HCC70": {"tested_on": "HCC70", "test": "Antiproliferative activity against human HCC70 cells assessed as inhibition of cell growth incubated for 72 hrs by cell-titer glo assay", "format": "functional, cell-based", "settings": "HCC70, 72 h", "in_short": "as §1"}, "[6]": {"target": "Vascular endothelial growth factor receptor 3 (Homo sapiens, UniProt P35916)", "sequence (P35916 whole entry)": "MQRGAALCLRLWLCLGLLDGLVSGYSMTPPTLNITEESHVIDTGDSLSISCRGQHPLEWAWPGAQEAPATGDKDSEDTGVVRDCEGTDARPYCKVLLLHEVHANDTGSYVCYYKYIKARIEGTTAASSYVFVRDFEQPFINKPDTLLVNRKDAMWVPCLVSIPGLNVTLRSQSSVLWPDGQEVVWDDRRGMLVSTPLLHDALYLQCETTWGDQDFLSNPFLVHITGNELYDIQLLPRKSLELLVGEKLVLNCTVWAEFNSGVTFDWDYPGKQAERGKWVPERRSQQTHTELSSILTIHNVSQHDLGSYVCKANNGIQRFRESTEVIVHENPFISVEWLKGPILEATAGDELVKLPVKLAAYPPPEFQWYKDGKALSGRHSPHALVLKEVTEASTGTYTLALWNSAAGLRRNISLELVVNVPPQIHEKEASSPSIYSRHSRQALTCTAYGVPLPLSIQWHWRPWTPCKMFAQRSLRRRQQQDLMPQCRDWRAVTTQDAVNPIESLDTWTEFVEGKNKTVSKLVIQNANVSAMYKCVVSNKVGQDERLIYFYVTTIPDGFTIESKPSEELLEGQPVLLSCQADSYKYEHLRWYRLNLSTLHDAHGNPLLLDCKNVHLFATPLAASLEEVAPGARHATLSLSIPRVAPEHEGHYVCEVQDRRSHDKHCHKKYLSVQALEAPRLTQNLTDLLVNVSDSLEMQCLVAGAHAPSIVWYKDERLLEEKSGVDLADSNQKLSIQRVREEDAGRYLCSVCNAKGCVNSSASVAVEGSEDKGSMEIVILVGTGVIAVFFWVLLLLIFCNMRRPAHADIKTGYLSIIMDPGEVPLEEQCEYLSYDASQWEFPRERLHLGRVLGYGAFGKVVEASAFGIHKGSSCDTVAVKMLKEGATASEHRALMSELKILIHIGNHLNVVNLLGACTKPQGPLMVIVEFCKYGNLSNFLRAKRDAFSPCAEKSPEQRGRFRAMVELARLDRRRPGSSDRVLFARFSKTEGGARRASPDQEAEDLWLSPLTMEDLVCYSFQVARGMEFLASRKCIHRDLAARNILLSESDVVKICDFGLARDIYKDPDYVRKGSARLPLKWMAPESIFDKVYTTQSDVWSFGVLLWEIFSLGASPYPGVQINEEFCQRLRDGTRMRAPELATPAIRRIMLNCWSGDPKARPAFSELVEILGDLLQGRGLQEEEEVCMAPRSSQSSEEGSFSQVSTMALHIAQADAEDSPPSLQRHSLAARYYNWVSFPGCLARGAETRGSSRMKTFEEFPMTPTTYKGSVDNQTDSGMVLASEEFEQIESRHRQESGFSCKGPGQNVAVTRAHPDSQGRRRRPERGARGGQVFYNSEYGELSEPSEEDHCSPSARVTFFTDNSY", "test": "Inhibition of VEGFR3 (unknown origin) in presence of [gamma-33P]ATP"}, "[7]": {"target": "MAP kinase-activated protein kinase 2 (Homo sapiens, UniProt P49137)", "test": "Inhibition of MAPKAPK2 (unknown origin) in presence of [gamma-33P]ATP"}, "[8]": {"test": "AUC in male cynomolgus monkey at 5 mg/kg, po by LC-MS analysis", "format": "ADME, organism-based, Macaca fascicularis", "settings": "in vivo"}, "Insulin receptor": {"target": "Insulin receptor (Homo sapiens, UniProt P06213)", "sequence (P06213 28-758 limits assumed)": "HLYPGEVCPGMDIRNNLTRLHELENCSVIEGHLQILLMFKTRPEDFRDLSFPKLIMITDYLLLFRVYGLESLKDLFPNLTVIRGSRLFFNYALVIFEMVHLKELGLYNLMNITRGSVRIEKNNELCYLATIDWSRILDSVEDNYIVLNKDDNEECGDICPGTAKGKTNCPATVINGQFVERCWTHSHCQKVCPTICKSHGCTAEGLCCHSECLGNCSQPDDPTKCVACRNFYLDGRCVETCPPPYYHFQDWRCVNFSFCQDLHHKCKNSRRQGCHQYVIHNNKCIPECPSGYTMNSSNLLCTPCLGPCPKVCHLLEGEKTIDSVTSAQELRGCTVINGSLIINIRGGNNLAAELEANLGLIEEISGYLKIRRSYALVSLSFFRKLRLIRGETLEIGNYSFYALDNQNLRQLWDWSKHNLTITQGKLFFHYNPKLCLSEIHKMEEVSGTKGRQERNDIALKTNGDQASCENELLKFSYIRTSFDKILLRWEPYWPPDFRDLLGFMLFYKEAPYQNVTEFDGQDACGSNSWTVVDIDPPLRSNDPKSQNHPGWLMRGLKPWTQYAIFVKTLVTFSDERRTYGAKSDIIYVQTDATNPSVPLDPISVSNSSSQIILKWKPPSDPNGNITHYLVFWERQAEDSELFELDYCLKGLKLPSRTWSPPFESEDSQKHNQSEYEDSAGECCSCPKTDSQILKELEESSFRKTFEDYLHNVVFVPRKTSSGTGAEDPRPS", "sequence (P06213 763-1382 limits assumed)": "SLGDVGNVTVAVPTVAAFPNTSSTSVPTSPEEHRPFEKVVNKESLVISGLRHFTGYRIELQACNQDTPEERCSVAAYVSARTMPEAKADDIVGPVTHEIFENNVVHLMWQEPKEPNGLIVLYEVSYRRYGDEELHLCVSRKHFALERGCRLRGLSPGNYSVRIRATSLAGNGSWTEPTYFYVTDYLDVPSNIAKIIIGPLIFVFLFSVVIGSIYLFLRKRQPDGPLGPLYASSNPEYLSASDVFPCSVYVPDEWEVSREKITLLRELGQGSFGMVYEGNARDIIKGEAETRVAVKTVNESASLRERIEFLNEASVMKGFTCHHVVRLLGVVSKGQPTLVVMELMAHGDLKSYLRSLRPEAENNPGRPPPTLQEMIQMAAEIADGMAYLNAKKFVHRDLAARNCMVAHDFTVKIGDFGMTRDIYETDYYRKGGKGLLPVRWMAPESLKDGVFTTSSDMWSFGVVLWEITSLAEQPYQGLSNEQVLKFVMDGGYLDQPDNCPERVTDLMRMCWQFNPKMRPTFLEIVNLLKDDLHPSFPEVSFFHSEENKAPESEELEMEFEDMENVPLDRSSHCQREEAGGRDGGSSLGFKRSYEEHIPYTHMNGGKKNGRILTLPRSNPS", "test": "Inhibition of IR (unknown origin) in presence of [gamma-33P]ATP"}, "[9]": {"target": "Serine/threonine-protein kinase tousled-like 2 (Homo sapiens, UniProt Q86UE8)", "test": "Inhibition of TLK2 (unknown origin) in presence of [gamma-33P]ATP"}, "[10]": {"target": "Serine/threonine-protein kinase Nek3 (Homo sapiens) (UniProt P51956)", "test": "Inhibition of N-terminal 6His-tagged recombinant full length human NEK3 expressed in baculovirus infected Sf21 cells assessed as residual activity at 0.1 uM relative to control"}, "[11]": {"test": "AUC in Beagle dog at 5 mg/kg, po by LC-MS analysis", "format": "ADME, organism-based, Canis lupus familiaris", "settings": "in vivo"}, "Calu-3": {"tested_on": "Calu-3", "test": "Antiproliferative activity against human Calu-3 cells assessed as inhibition of cell growth incubated for 72 hrs by cell-titer glo assay", "format": "functional, cell-based", "settings": "Calu-3, 72 h", "in_short": "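Cells seeded 10,000–30,000/cm² (adherent) or 100,000/mL (suspension) in medium with 10% fetal calf serum; after 24 h treated in duplicate with serial dilutions for 72 h. Viable cells read by CellTiter-Glo luminescence; IC50 from sigmoidal fit; at least two independent experiments.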"}, "[12]": {"target": "Dual specificity mitogen-activated protein kinase kinase 1 (Homo sapiens) (UniProt Q02750)", "test": "Inhibition of N-terminal GST and C-terminal His6-tagged recombinant full-length human MEK1 expressed in E. coli assessed as residual activity at 0.1 uM relative to control"}, "NHDF": {"tested_on": "NHDF", "test": "Induction of DNA damage in human NHDF cells assessed as H2AX phosphorylation at 0.5 to 1 uM incubated for 8 hrs by Western blotting analysis", "format": "toxicity, cell-based", "settings": "dose 0.5-1 µM"}, "[13]": {"target": "cAMP-dependent protein kinase catalytic subunit PRKX (Homo sapiens) (UniProt P51817)", "test": "Inhibition of N-terminal 6His-tagged recombinant full-length human PrKX expressed in baculovirus infected Sf21 cells assessed as residual activity at 0.1 uM relative to control"}, "[14]": {"target": "Tyrosine-protein kinase Lyn (Homo sapiens, UniProt P07948)", "sequence (P07948 2-512 limits assumed)": "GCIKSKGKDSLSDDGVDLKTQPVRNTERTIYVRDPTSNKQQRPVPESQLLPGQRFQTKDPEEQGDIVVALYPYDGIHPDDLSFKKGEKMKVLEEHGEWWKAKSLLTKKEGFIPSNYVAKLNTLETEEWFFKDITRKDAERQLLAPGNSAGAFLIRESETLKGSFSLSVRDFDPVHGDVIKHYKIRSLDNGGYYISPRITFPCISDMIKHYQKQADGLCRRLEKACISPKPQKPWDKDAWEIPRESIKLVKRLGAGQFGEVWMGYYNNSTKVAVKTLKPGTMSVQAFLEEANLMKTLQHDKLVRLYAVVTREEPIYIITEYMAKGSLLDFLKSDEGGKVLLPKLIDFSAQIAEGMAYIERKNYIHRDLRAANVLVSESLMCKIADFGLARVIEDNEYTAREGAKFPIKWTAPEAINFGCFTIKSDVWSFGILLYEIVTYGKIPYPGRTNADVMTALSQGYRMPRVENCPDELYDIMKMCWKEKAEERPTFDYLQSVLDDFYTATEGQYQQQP", "test": "Inhibition of N-terminal his6-tagged recombinant full-length human Lyn expressed in Sf21 cells assessed as residual activity at 0.1 uM relative to control"}, "THP-1": {"tested_on": "THP-1", "test": "Antiproliferative activity against human THP-1 cells assessed as inhibition of cell growth incubated for 72 hrs by cell-titer glo assay", "format": "functional, cell-based", "settings": "THP-1, 72 h"}, "[15]": {"target": "NUAK family SNF1-like kinase 1 (Homo sapiens) (UniProt O60285)", "test": "Inhibition of N-terminal 6His-tagged recombinant human ARK5 (2 to end residues) expressed in baculovirus infected Sf21 cells assessed as residual activity at 1 uM relative to control"}, "U-87 MG": {"tested_on": "U-87 MG", "test": "Antiproliferative activity against human U-87 MG cells assessed as inhibition of cell growth incubated for 72 hrs by cell-titer glo assay", "format": "functional, cell-based, U-87MG ATCC"}, "[16]": {"target": "cAMP-dependent protein kinase (PKA) (Homo sapiens) (UniProt P22694+P17612+P22612)", "test": "Inhibition of recombinant human full-length PKA expressed in E.coli BL21 (DE3) pLysS cells assessed as residual activity at 0.1 uM relative to control"}, "[17]": {"target": "Tyrosine-protein kinase Fgr (Homo sapiens) (UniProt P09769)", "test": "Inhibition of N-terminal His6-tagged recombinant human Fgr (2 to end residues) expressed in baculovirus infected Sf21 cells assessed as residual activity at 1 uM relative to control"}, "[18]": {"test": "Cmax in Sprague-Dawley rat at 10 mg/kg, iv by LC-MS analysis", "format": "ADME, organism-based", "settings": "in vivo"}, "[19]": {"target": "Vascular endothelial growth factor receptor 2 (Homo sapiens, UniProt P35968)", "test": "Inhibition of VEGFR2 (unknown origin) in presence of [gamma-33P]ATP"}, "HCT-15": {"tested_on": "HCT-15", "test": "Antiproliferative activity against human HCT-15 cells assessed as inhibition of cell growth incubated for 72 hrs by cell-titer glo assay", "format": "functional, cell-based", "settings": "HCT-15, 72 h", "in_short": "as §1"}, "[20]": {"target": "cGMP-dependent protein kinase 1 (Homo sapiens) (UniProt Q13976)", "sequence (Q13976 whole entry)": "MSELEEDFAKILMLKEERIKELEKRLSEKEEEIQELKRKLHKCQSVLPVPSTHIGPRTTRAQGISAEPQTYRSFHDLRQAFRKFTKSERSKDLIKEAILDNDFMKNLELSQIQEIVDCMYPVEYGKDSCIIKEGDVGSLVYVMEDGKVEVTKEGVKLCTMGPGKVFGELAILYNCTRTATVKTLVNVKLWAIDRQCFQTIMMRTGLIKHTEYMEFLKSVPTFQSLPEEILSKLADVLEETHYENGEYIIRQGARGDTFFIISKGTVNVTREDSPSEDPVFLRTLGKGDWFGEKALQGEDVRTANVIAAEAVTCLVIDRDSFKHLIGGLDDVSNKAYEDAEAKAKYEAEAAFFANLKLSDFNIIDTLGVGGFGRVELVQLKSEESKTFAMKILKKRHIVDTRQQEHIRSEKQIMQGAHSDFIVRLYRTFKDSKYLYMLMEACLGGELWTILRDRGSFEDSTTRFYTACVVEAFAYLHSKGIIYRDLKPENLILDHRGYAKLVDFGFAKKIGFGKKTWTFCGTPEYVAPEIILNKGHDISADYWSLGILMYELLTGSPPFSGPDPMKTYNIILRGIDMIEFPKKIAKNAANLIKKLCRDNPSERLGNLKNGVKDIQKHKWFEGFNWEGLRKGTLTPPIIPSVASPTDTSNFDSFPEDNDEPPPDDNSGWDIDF", "test": "Inhibition of N-terminal 6His-tagged recombinant, full-length human PKG1alpha expressed in baculovirus infected Sf21 cells assessed as residual activity at 0.1 uM relative to control"}}}
{"smiles": "CN1CCN(c2ccc(OC(F)(F)F)c(Nc3ncc4c(n3)-c3c(c(C(N)=O)nn3CCO)CC4)c2)CC1", "note": "[ONVANSERTIB]", "values": [{"measurement": "IC50", "setting": "NCI-H889", "value": 135, "unit": "nM"}, {"measurement": "IC50", "setting": "SR", "value": 47, "unit": "nM"}, {"measurement": "Activity", "setting": "[1]", "value": 90, "unit": "%"}, {"measurement": "Activity", "setting": "[2]", "value": 93, "unit": "%"}, {"measurement": "IC50", "setting": "KM12", "value": 277, "unit": "nM"}, {"measurement": "Activity", "setting": "[3]", "value": 77, "unit": "%"}, {"measurement": "IC50", "setting": "[4]", "value": "> 10000", "unit": "nM"}, {"measurement": "Activity", "setting": "[5]", "value": 85, "unit": "%"}, {"measurement": "IC50", "setting": "HCC70", "value": 279, "unit": "nM"}, {"measurement": "IC50", "setting": "[6]", "value": "> 10000", "unit": "nM"}, {"measurement": "IC50", "setting": "[7]", "value": "> 10000", "unit": "nM"}, {"measurement": "AUC", "setting": "[8]", "value": 14.8, "unit": "µM·h"}, {"measurement": "IC50", "setting": "Insulin receptor", "value": "> 10000", "unit": "nM"}, {"measurement": "IC50", "setting": "[9]", "value": "> 10000", "unit": "nM"}, {"measurement": "Activity", "setting": "[10]", "value": 127, "unit": "%"}, {"measurement": "AUC", "setting": "[11]", "value": 8.1, "unit": "µM·h"}, {"measurement": "IC50", "setting": "Calu-3", "value": 629, "unit": "nM"}, {"measurement": "Activity", "setting": "[12]", "value": 113, "unit": "%"}, {"measurement": "Activity", "setting": "NHDF", "value": "Toxic"}, {"measurement": "Activity", "setting": "[13]", "value": 90, "unit": "%"}, {"measurement": "Activity", "setting": "[14]", "value": 156, "unit": "%"}, {"measurement": "IC50", "setting": "THP-1", "value": 32, "unit": "nM"}, {"measurement": "Activity", "setting": "[15]", "value": 93, "unit": "%"}, {"measurement": "IC50", "setting": "U-87 MG", "value": 991, "unit": "nM"}, {"measurement": "Activity", "setting": "[16]", "value": 141, "unit": "%"}, {"measurement": "Activity", "setting": "[17]", "value": 85, "unit": "%"}, {"measurement": "Cmax", "setting": "[18]", "value": 6.8, "unit": "µM"}, {"measurement": "IC50", "setting": "[19]", "value": "> 10000", "unit": "nM"}, {"measurement": "IC50", "setting": "HCT-15", "value": 156, "unit": "nM"}, {"measurement": "Activity", "setting": "[20]", "value": 113, "unit": "%"}]}
